From ChEMBL document CHEMBL3593208 (Bioorg Med Chem, 2015) come the findings set out here.

The structures appear in SMILES notation.

The target of one experiment is Histone deacetylase 1 (Homo sapiens, UniProt Q13547). The experiment can be described thus: Inhibition of recombinant full-length HDAC1 (unknown origin) using MAZ1600/MAZ1675 as substrate assessed as release of 7 amino-4-methylcoumarin measured every 5 mins by fluorescence assay. Put shortly:
(§1)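 AMC release after deacetylase plus trypsin action read every 5 min. First derivative in the linear range used. Replicates normalised to DMSO controls (<0.5%). IC50 by logistic regression, unconstrained max/min.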

For a further experiment, the target named is Histone deacetylase 2 (Homo sapiens, UniProt Q92769). Nature of the experiment: Inhibition of recombinant full-length HDAC2 (unknown origin) using MAZ1600/MAZ1675 as substrate assessed as release of 7 amino-4-methylcoumarin measured every 5 mins by fluorescence assay. An outline of the steps:
as §1

For another experiment, the target named is Histone deacetylase 3 (Homo sapiens, UniProt O15379). The experiment can be described thus: Inhibition of recombinant full-length HDAC3 (unknown origin) using MAZ1600/MAZ1675 as substrate assessed as release of 7 amino-4-methylcoumarin measured every 5 mins by fluorescence assay.
Sequence of Histone deacetylase 3 (O15379 whole entry): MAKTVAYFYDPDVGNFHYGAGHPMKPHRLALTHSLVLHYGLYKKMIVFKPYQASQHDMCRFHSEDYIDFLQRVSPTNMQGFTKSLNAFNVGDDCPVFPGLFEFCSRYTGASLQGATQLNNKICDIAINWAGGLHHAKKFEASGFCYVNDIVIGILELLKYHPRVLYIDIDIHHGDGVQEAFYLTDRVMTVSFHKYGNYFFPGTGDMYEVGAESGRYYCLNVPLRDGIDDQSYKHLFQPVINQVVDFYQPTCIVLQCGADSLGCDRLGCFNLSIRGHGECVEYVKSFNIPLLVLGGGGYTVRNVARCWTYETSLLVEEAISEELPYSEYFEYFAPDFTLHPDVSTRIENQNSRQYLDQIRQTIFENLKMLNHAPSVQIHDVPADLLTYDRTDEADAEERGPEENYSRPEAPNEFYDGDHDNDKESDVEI
The target of another experiment is T1, Histone deacetylase 8 (Homo sapiens, UniProt Q9BY41).
T1 sequence (Q9BY41 whole entry): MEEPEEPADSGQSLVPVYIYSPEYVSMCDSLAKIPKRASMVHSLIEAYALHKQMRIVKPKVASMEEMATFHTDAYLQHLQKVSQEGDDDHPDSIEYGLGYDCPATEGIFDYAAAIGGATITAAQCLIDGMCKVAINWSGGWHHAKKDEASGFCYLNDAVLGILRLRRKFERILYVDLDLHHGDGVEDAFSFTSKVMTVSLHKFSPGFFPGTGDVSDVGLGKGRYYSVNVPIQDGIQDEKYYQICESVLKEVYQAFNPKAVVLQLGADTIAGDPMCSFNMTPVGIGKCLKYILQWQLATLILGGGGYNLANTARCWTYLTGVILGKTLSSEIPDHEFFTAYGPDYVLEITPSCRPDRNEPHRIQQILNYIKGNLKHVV
Nature of the experiment: Inhibition of recombinant full-length HDAC8 (unknown origin) using MAZ1600/MAZ1675 as substrate assessed as release of 7 amino-4-methylcoumarin measured every 5 mins by fluorescence assay. An outline of the steps:
as §1

Experiment [1] in a line: Cytotoxicity against human NMC-797 cells assessed as cell viability after 48 hrs by luminescence assay. Conditions: NMC-797, 48 h. The experiment is classed as functional, cell-based. An outline of the steps:
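797 cells seeded at 2.0×10^4 cells/well in 384-well plates. Compound was pin-transferred in a dose-response series with 0.02% DMSO final and incubated 48 h. Viability was read as ATP-dependent luminescence. IC50 was estimated by logistic regression of replicate measurements against dose, with standard error of logIC50.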

Experiment [2] can be described thus: Cytotoxicity against human NMC-10326 cells assessed as cell viability after 48 hrs by luminescence assay. The experiment is classed as functional, cell-based. An outline of the steps:
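Cells seeded in 384-well plates at 2.0×10^4 cells/well; compound pin-transferred in a dose series, final DMSO 0.02%. After 48 h exposure, viability read as ATP-dependent luminescence (ATPLite). IC50 estimated from replicate measurements by logistic regression.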

Experiment [3] addresses T2, Protein deacetylase HDAC6 (Homo sapiens, UniProt Q9UBN7).
T2 sequence (Q9UBN7 whole entry): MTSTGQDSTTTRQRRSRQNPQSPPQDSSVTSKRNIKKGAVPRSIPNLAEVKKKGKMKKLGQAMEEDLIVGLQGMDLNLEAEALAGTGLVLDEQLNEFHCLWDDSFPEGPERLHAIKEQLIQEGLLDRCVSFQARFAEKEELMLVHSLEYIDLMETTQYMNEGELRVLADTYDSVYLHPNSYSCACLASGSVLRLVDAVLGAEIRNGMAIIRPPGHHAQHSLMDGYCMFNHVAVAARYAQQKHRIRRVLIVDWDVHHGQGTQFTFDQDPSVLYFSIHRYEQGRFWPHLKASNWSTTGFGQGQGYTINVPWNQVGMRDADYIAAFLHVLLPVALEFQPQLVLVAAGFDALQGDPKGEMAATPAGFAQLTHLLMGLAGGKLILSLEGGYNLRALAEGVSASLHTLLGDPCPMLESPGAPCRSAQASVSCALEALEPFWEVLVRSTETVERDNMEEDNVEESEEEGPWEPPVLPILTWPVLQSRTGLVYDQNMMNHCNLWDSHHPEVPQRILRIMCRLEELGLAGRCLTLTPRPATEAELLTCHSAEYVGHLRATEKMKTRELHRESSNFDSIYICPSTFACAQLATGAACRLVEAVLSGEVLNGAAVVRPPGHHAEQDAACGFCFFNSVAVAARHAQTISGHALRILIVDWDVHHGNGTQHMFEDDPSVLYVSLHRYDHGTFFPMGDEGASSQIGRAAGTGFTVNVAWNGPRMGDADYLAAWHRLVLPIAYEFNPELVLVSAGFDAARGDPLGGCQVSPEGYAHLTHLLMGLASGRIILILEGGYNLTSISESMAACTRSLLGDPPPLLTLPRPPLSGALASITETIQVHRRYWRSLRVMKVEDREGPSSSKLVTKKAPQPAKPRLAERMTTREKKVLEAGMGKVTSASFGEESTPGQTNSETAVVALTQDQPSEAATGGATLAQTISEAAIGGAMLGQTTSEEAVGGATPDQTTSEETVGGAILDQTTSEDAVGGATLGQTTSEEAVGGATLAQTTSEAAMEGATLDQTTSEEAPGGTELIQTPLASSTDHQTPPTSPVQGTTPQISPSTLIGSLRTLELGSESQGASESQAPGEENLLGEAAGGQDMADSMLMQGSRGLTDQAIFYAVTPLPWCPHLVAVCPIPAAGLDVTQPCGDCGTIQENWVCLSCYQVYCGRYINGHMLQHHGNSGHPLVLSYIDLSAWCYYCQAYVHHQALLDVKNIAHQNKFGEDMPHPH
Nature of the experiment: Inhibition of recombinant full-length HDAC6 (unknown origin) using MAZ1600/MAZ1675 as substrate assessed as release of 7 amino-4-methylcoumarin measured every 5 mins by fluorescence assay. An outline of the steps:
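AMC release after deacetylase/trypsin action read every 5 min. Linear-range first derivative normalised to DMSO controls (<0.5%). IC50 by unconstrained logistic regression.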

Sequence of Histone deacetylase 1 (Q13547 whole entry): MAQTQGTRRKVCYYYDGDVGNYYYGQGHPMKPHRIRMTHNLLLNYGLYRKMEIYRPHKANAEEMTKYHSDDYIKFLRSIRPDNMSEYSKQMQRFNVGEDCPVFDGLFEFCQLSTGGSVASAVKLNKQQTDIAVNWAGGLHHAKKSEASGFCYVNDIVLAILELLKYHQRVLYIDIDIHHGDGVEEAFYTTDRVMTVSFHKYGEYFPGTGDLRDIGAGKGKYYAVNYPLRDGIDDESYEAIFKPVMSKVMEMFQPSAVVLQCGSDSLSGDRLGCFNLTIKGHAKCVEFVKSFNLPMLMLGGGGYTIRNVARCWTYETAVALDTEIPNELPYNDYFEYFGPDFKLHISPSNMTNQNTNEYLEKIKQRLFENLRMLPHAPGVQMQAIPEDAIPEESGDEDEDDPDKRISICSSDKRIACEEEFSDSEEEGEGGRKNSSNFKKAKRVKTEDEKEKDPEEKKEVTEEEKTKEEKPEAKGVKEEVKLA
Sequence of Histone deacetylase 2 (Q92769 whole entry): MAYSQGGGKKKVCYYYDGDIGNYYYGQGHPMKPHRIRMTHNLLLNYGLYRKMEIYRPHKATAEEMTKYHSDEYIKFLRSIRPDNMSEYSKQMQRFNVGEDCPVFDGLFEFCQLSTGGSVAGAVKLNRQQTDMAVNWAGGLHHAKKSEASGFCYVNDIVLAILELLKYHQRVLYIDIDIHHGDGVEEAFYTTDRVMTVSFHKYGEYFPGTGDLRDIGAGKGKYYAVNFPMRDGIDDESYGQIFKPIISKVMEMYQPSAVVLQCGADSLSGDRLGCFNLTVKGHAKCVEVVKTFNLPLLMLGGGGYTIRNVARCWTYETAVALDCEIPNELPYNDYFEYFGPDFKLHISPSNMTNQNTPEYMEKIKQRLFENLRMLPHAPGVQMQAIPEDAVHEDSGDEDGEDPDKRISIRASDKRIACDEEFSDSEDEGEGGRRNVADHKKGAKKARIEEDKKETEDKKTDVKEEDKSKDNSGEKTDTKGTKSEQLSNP

On to `CCCCCCCC(=O)SCC/C=C/[C@@H]1CC(=O)NCc2cc(ccn2)C2=N[C@@](C)(CS2)C(=O)N[C@@H](C(C)C)C(=O)O1`, for which the IC50 at Histone deacetylase 1 is 340 nM; at Histone deacetylase 2 it was 655 nM; at Histone deacetylase 3, 320 nM.

For `CCCCCCCC(=O)SCC/C=C/[C@@H]1CC(=O)NCc2cccc(n2)C2=N[C@@](C)(CS2)C(=O)N[C@@H](C(C)C)C(=O)N1`, the IC50 on Histone deacetylase 1 amounted to 340 nM; at Histone deacetylase 2, 472 nM; at Histone deacetylase 3, 332 nM.

As to `CC(C)[C@@H]1NC(=O)[C@]2(C)CSC(=N2)c2csc(n2)CNC(=O)C[C@@H](/C=C/CCS)NC1=O`, the IC50 at Histone deacetylase 8 is 255 nM; in experiment [1] (read-out: IC50) it was 1740 nM; in experiment [1] (read-out: pIC50 (converted)), 1730 nM; in experiment [2] (read-out: IC50) it was 11900 nM; in experiment [2] (read-out: pIC50 (converted)), 11900 nM.

In the case of `CC(C)[C@@H]1NC(=O)[C@]2(C)CSC(=N2)c2cccc(n2)CNC(=O)C[C@@H](/C=C/CCS)OC1=O`, the IC50 was 341 nM at Histone deacetylase 8; 220 nM in experiment [1] (read-out: IC50); 222 nM in experiment [1] (read-out: pIC50 (converted)); 48.5 nM in experiment [3]; 3.07 nM on Histone deacetylase 3; 290 nM in experiment [2] (read-out: IC50). The IC50 in experiment [2] (read-out: pIC50 (converted)) is 298 nM.

For the molecule `CC(C)[C@@H]1NC(=O)[C@]2(C)CSC(=N2)c2cccc(n2)CNC(=O)C[C@@H](/C=C/CCS)NC1=O`, the IC50 turned out to be 42 nM on Histone deacetylase 1, 69.8 nM on Histone deacetylase 2 and 42.5 nM at Histone deacetylase 3.

As for `CC(C)[C@@H]1NC(=O)[C@]2(C)CSC(=N2)c2ccnc(c2)CNC(=O)C[C@@H](/C=C/CCS)NC1=O`, the IC50 amounted to 13.2 nM on Histone deacetylase 1; 1490 nM at Histone deacetylase 8; 20.8 nM at Histone deacetylase 2; 2850 nM in experiment [3]; 14.6 nM on Histone deacetylase 3.

For the molecule `CCCCCCCC(=O)SCC/C=C/[C@@H]1CC(=O)NCc2cccc(n2)C2=N[C@@](C)(CS2)C(=O)N[C@@H](C(C)C)C(=O)O1`, the results for the IC50 at Histone deacetylase 1, at Histone deacetylase 2 and on Histone deacetylase 3 were 204 nM, 350 nM and 332 nM, respectively.

On to `CCCCCCCC(=O)SCC/C=C/[C@@H]1CC(=O)NCc2cc(ccn2)C2=N[C@@](C)(CS2)C(=O)N[C@@H](C(C)C)C(=O)N1`, for which the values for the IC50 at Histone deacetylase 1, on Histone deacetylase 2 and at Histone deacetylase 3 were 817 nM, 1240 nM and 846 nM, respectively.

For `CC(C)[C@@H]1NC(=O)[C@]2(C)CSC(=N2)c2ccnc(c2)CNC(=O)C[C@@H](/C=C/CCS)OC1=O`, the IC50 is 2.2 nM at Histone deacetylase 1; 102 nM on Histone deacetylase 8; 90 nM in experiment [1] (read-out: IC50); 93.1 nM in experiment [1] (read-out: pIC50 (converted)); 4.42 nM at Histone deacetylase 2; 35.2 nM in experiment [3]. The IC50 on Histone deacetylase 3 was 2.31 nM; in experiment [2] (read-out: IC50), 120 nM; in experiment [2] (read-out: pIC50 (converted)), 122 nM.
